Assay results from ChEMBL document CHEMBL2062411, “Structure-activity relationship study of selective excitatory amino acid transporter subtype 1 (EAAT1) inhibitor 2-amino-4-(4-methoxyphenyl)-7-(naphthalen-1-yl)-5-oxo-5,6,7,8-tetrahydro-4H-chromene-3-carbonitrile (UCPH-101) and absolute configurational assignment using infrared and vibrational …” (J Med Chem, 2012).

Columns and labels:
Assay type in all cases: cell-based
[1] = biological target: Excitatory amino acid transporter 1 (Homo sapiens, UniProt P43003); assay: Inhibition of human EAAT1 expressed in HEK293 cells assessed as inhibition of 3[H]-D-Aspartate uptake after 6 mins by scintillation counting method
Excitatory amino acid transporter 1, sequence (P43003 whole entry): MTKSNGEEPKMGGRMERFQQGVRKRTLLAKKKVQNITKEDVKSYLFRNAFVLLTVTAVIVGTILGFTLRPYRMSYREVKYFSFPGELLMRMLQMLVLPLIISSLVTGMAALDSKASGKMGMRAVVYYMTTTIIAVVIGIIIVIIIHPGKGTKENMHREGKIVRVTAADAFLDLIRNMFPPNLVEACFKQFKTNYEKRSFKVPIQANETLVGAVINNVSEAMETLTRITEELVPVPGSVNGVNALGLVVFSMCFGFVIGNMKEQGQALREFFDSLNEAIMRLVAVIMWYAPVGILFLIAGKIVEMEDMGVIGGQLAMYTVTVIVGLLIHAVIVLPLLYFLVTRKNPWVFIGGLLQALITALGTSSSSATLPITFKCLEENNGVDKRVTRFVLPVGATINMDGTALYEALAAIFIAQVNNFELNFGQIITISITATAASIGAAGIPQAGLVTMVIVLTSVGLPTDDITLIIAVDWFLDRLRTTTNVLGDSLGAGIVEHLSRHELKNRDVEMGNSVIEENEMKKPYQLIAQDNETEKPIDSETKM
In short: (§1)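 HEK293 cell lines expressing EAAT1, EAAT2 or EAAT3 were cultured and assayed for [³H]-D-aspartate uptake, following an earlier published protocol. Inhibition is reported as IC50 in μM, with pIC50 ± SEM.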

[2] = biological target: Excitatory amino acid transporter 2 (Homo sapiens, UniProt P43004); assay: Inhibition of human EAAT2 expressed in HEK293 cells assessed as inhibition of 3[H]-D-Aspartate uptake after 6 mins by scintillation counting method; in short: as §1
Excitatory amino acid transporter 2, sequence (P43004 whole entry): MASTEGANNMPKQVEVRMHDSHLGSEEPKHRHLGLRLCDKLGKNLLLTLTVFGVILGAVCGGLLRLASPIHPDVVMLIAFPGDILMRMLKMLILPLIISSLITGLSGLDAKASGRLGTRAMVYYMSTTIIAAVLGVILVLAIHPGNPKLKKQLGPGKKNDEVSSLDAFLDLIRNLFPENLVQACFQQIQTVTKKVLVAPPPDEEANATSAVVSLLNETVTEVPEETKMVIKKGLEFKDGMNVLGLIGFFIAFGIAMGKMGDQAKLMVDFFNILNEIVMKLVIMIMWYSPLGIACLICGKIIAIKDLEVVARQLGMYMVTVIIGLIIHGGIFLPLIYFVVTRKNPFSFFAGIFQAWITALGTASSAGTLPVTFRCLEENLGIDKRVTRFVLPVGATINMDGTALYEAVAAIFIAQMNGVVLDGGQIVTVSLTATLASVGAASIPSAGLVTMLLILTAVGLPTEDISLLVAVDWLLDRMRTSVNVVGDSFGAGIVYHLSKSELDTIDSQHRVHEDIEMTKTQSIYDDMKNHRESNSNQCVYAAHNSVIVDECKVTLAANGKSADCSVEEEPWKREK

[3] = biological target: T1, Excitatory amino acid transporter 3 (Homo sapiens, UniProt P43005); assay: Inhibition of human EAAT3 expressed in HEK293 cells assessed as inhibition of 3[H]-D-Aspartate uptake after 6 mins by scintillation counting method; in short: as §1
T1 sequence (P43005 whole entry): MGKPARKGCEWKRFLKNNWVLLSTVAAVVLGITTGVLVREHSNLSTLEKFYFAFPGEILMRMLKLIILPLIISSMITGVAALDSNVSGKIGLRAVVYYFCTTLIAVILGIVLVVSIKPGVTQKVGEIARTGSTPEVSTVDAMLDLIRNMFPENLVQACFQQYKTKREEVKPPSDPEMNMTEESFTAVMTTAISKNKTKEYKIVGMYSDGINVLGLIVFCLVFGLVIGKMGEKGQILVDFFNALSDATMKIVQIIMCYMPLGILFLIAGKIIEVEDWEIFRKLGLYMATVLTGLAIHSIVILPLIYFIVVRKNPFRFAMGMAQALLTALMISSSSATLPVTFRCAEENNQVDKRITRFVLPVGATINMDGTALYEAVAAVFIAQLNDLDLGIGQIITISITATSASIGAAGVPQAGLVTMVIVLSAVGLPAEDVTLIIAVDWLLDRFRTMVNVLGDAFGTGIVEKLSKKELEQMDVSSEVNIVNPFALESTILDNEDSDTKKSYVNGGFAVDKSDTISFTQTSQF

| SMILES | IC50 ([1]; read-out: IC50) | IC50 ([1]; read-out: pIC50 (converted)) | IC50 [2] | IC50 [3] |
| --- | --- | --- | --- | --- |
| CC1C(C#N)=C(N)OC2=C1C(=O)CC(c1cccc3ccccc13)C2 (stereo unspecified) | 0.42 µM |  |  |  |
| CC1(C)C(C#N)=C(N)OC2=C1C(=O)CC(c1ccccc1)C2 (stereo unspecified) | > 300 µM |  |  |  |
| C[C@H](c1ccccc1)N1CC(=O)C2=C(C1)OC(N)=C(C#N)[C@@H]2c1ccccc1 |  | > 316 µM | > 300 µM | > 300 µM |
| C[C@@H](c1ccccc1)N1CC(=O)C2=C(C1)OC(N)=C(C#N)[C@H]2c1ccccc1 |  | 5.25 µM | > 300 µM | > 300 µM |
| C[C@@H](c1ccccc1)N1CC(=O)C2=C(C1)OC(N)=C(C#N)[C@@H]2c1ccccc1 |  | > 316 µM | > 300 µM | > 300 µM |
| N#CC1=C(N)OC2=C(C(=O)CN(C(=O)c3ccccc3)C2)C1c1ccccc1 (stereo unspecified) |  | > 100 µM | > 100 µM | > 100 µM |

Further lines, results first:

| IC50 ([1]; read-out: IC50) | IC50 ([1]; read-out: pIC50 (converted)) | IC50 [2] | IC50 [3] | SMILES |
| --- | --- | --- | --- | --- |
|  | 16.2 µM | > 300 µM | > 300 µM | N#CC1=C(N)OC2=C(C(=O)CN(Cc3ccccc3)C2)C1c1ccccc1 (stereo unspecified) |
| > 300 µM |  |  |  | N#CC1=C(N)OC2=C(C(=O)OC(c3ccccc3)C2)C1c1ccccc1 (stereo unspecified) |
|  | > 100 µM | > 100 µM | > 100 µM | N#CC1=C(N)OC2=C(C(=O)CN(c3ccccc3)C2)C1c1ccccc1 (stereo unspecified) |
| 3.9 µM |  |  |  | N#CC1=C(N)OC2=C(C(=O)CC(c3ccccc3)C2)C1c1ccccc1 (stereo unspecified) |
|  | 3.72 µM | > 300 µM | > 300 µM | C[C@H](c1ccccc1)N1CC(=O)C2=C(C1)OC(N)=C(C#N)[C@H]2c1ccccc1 |
| > 300 µM |  |  |  | N#CC1=C(N)OC2=C(C(=O)NC(c3ccccc3)C2)C1c1ccccc1 (stereo unspecified) |
